Experimental findings from ChEMBL document CHEMBL2434946, “Synthesis of lipoic acid-peptide conjugates and their effect on collagen and melanogenesis” (Eur J Med Chem, 2013) are described below.

One may read the inhibition as the share of the control response that was lost under treatment. What is called IC50 is the midpoint of a concentration-inhibition curve. One may read the solubility as the concentration that dissolves in the medium under given conditions. Read a low solubility as little dissolved substance.

Activity calls are given as the source filed them. No cut-off for these calls is given here. Peptide text beside a SMILES is read from it.

For series [1], the target named is T1, Tyrosinase (Agaricus bisporus) (UniProt O42713).
T1 sequence (whole entry): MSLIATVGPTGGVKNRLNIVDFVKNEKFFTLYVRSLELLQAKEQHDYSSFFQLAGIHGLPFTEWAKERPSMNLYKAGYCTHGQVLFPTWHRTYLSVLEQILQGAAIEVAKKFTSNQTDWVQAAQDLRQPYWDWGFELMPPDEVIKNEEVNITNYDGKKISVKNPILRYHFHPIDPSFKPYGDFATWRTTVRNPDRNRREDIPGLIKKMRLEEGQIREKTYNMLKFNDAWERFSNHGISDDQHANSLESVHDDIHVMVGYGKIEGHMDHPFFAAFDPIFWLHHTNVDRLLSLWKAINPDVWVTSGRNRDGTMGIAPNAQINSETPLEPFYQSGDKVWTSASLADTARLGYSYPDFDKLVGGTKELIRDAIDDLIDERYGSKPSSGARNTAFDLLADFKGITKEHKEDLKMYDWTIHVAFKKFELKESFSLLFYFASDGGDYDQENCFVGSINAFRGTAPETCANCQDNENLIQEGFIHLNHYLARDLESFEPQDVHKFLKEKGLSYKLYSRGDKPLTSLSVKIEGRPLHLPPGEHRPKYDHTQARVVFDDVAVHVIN
The experiment in a line: Inhibition of mushroom tyrosinase using L-DOPA as substrate at 2.5 mM preincubated for 10 to 15 mins prior to substrate addition by spectrophotometry. In outline: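 Mushroom tyrosinase (625 U/mL solution) pre-incubated with sample in phosphate-buffered saline for 10–15 min at 25 °C. Reaction started with 0.03% L-DOPA, and dopachrome formation read at 475 nm. Result given as percent inhibition; triplicate, mean ± SD.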

In series [2] the test system is HDF. The series can be described thus: Induction of collagen synthesis in HDF at 0.5 mM after 24 hrs by EIA. The format is functional. The conditions noted are these: Homo sapiens. The method in brief: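 HDFs seeded at 5 × 10^4 cells and grown 24 h in DMEM with 10% FBS. Medium then switched to serum-free medium containing sample (0.5 mM) for 24 h. Type I procollagen in the supernatant measured by enzyme immunoassay kit; triplicate, mean ± SD.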

Series [3] addresses T2, Tyrosinase (Mus musculus) (UniProt P11344).
T2 sequence (whole entry): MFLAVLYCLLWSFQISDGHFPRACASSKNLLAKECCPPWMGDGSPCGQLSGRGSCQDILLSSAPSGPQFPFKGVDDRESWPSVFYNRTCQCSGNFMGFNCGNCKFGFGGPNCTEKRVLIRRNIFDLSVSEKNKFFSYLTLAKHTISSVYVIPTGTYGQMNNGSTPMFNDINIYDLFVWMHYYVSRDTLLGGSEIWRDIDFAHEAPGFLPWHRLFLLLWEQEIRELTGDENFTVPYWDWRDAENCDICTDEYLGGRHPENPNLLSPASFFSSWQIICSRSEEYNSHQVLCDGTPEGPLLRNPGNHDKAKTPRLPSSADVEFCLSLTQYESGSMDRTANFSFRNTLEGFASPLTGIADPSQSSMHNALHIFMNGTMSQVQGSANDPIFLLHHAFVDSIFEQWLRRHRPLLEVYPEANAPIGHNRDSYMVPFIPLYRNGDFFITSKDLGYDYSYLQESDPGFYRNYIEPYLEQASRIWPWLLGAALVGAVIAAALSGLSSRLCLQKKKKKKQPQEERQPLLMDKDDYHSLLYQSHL
The series can be described thus: Inhibition of tyrosinase in mouse B16F10 cells assessed as inhibition of melanin synthesis at 0.25 mM after 72 hrs by spectrophotometry relative to control. The format is cell-based. The conditions noted are these: B16-F10. In outline:
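B16F10 cells grown with α-MSH were treated with samples for 72 h, then counted, washed and pelleted. Pellets solubilized in 1 N NaOH plus phosphate buffer pH 6.8 containing 1% Triton X-100 and 2 mM PMSF. Melanin read at 405 nm against a synthetic melanin standard curve and expressed as percent of control; triplicate, mean ± SD.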

Series [4] is described as follows: Inhibition of UV light-induced MMP-1 protein expression in HDF after 72 hrs UV light irradiation by ELISA. It counts as functional, Homo sapiens. The conditions noted are these: for inhibition: Homo sapiens. In outline:
(§1)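 HDFs washed twice with PBS, then exposed to UVA at 6.3 J/cm2. MMP-1 protein in culture medium measured by ELISA 72 h after irradiation: anti-MMP-1 monoclonal 60 min at 37 °C, alkaline phosphatase-conjugated anti-mouse IgG 30 min, OD405. IC50 taken as the dose that lowers UV-induced MMP-1 by 50%; triplicate, mean ± SD.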

A short description of series [5]: Inhibition of UV light-induced MMP-1 protein expression in HDF at 0.5 mM after 72 hrs UV light irradiation by ELISA. It counts as functional. The conditions noted are these: Homo sapiens. The method in brief:
as §1
On the technique in general: ELISA stands for enzyme-linked immunosorbent assay.

The nature of series [6]: Cytotoxicity against mouse B16F10 cells assessed as cell viability after 48 hrs by MTT assay. The conditions noted are these: read-out: MNCC. The format is cell-based, B16-F10. The method in brief: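 B16F10 mouse melanoma cells grown in DMEM with 10% FBS, 1% penicillin-streptomycin and […] at 37 °C under 5% CO2. Exposed to samples 48 h at 37 °C, then MTT added for 3 h with A570 read-out. Reported value is the highest tested dose that caused no loss of viability.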
A general note: Formazan colour is commonly taken as a measure of viable cells.

A short description of series [7]: Induction of HDF proliferation at 0.5 mM after 48 hrs by MTT assay relative to control. The format is functional, Homo sapiens. In outline: (§2)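 Human dermal fibroblasts grown in DMEM with 10% FBS and 1% penicillin-streptomycin at 37 °C under 5% CO2. Treated 48 h at 0.5, 2.5 and 5 mM. MTT ([…]) added for 3 h at 37 °C, then absorbance read at 570 nm. Result expressed as percent viable cells versus untreated control; triplicate, mean ± SD.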

The nature of series [8]: Solubility of the compound in water. The format is physicochemical.
Series [9] relates to HDF. The series can be described thus: Induction of HDF proliferation at 0.1 mM after 48 hrs by MTT assay relative to control. It counts as functional. The conditions noted are these: Homo sapiens.
Series [10] is described as follows: Cytotoxicity against HDF at 0.5 to 5 mM after 48 hrs by MTT assay. The conditions noted are these: human, 5000 µM. In outline: as §2
The nature of series [11]: Induction of HDF proliferation at 5 mM after 48 hrs by MTT assay relative to control. It counts as functional, Homo sapiens. The method in brief:
as §2

Turning to `C[C@@H](O)[C@H](NC(=O)[C@H](CCCCN)NC(=O)CCCC[C@@H]1CCSS1)C(=O)N[C@H](C(=O)N[C@@H](CCCCN)C(=O)N[C@@H](CO)C(=O)O)[C@@H](C)O` (HELM PEPTIDE1{[O=C(CCCC[C@@H]1CCSS1)[*:2]].K.T.T.K.S}$$$$V2.0), the inhibition in series [1] was 60.2%; in [3] it was 46.1%; in series [4] it was “Dose-dependent effect”; in [5], 49.5%. Moreover, the result with HDF [2] was Active. Moreover, the IC50 in series [4] is 500 µM. For the same molecule, the MNTC at 48 h in series [6] came out at 1 mM. This molecule also gave an Activity in [7] of 24.5%. Further, the solubility in [8] was above 100 mg/mL.

With `O=C(O)CCCCC1CCSS1` (stereo not drawn) [LIPOIC ACID, ALPHA], the outcome in the series on HDF [9] was inactive. The inhibition entry in series [1] was “Active”. The Activity entry in [10] is “Toxic”. The MNTC at 48 h in series [6] came to 0.1 mM.

Take H-KTTKS-OH: the inhibition entry in series [1] was “Active”. The result with HDF [2] was Active. Moreover, the inhibition in series [3] is 7.5%; in series [4], “Dose-dependent effect”. The same molecule had an Activity in [11] of 13.4%. For the same molecule, the MNTC at 48 h in series [6] worked out at 5 mM.
